For series [1], the system named is Rattus norvegicus. The experiment in a line: Antiinflammatory activity in Wistar rat assessed as inhibition of carrageenan-induced paw edema at 100 mg/kg, after 3 hrs. It counts as functional. A digest of the protocol:
(§1)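 Male Wistar rats (170 ± 20 g) dosed orally: test agents at 100 mg/kg, reference at 10 mg/kg. One hour later, 0.1 ml of 1% carrageenan injected subplantar into the right hind paw.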

In series [2] the test system is Mus musculus. The experiment in a line: Analgesic activity in Swiss Albino mouse assessed as inhibition of acetic acid-induced writhing responses at 100 mg/kg, po after 1 hr. It counts as functional. The method in brief: (§2)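 Mice dosed orally; one hour later injected i.p. with 1% v/v acetic acid at 0.1 ml/10 g. Writhings counted over 15 min, starting five minutes after injection. Means ± SEM, n = 6; p < 0.05 versus control group.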

The subject of series [3] is Rattus norvegicus. The experiment in a line: Antiinflammatory activity in Wistar rat assessed as inhibition of carrageenan-induced paw edema at 100 mg/kg, after 6 hrs. It counts as functional. The method in brief:
as §1

In series [4] the test system is Rattus norvegicus. Briefly: Antiinflammatory activity in Wistar rat assessed as inhibition of carrageenan-induced paw edema at 100 mg/kg, after 1 hr. It counts as functional. A digest of the protocol: as §1
Series [5] has as its system Rattus norvegicus. The experiment in a line: Antiinflammatory activity in Wistar rat assessed as inhibition of carrageenan-induced paw edema at 100 mg/kg, after 24 hrs. It counts as functional. A digest of the protocol:
as §1

In series [6] the test system is Rattus norvegicus. Briefly: Antiinflammatory activity in Wistar rat assessed as inhibition of carrageenan-induced paw edema at 100 mg/kg, after 2 hrs. It counts as functional. A digest of the protocol:
as §1

Series [7] has as its system Rattus norvegicus. Briefly: Antiinflammatory activity in Wistar rat assessed as inhibition of carrageenan-induced paw edema at 100 mg/kg, after 4 hrs. It counts as functional. The method in brief: as §1
The test system of series [8] is Mus musculus. The experiment in a line: Analgesic activity in Swiss Albino mouse assessed as number of acetic acid-induced writhing at 100 mg/kg, po after 1 hr relative to control. It counts as functional. A digest of the protocol:
as §2

In series [9] the test system is Rattus norvegicus. Briefly: Antipyretic activity against LPS-induced pyresis in Wistar rat assessed as change in rectal temperature at 100 mg/kg, po after 7 hrs. It counts as functional. A digest of the protocol:
(§3)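 Male Wistar rats (170 ± 20 g) dosed orally: test agents at 100 mg/kg, indomethacin and aspirin at 10 mg/kg and 100 mg/kg. Half an hour later, LPS in apyrogenic saline given at 100 µg/kg i.p. Rectal temperature taken by telethermometer probe immediately before LPS and hourly from 1 to 7 h after. Change in temperature reported; means ± SEM, n = 6.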

Series [10] deals with Rattus norvegicus. Briefly: Antipyretic activity against LPS-induced pyresis in Wistar rat assessed as change in rectal temperature at 100 mg/kg, po after 4 hrs. It counts as functional. A digest of the protocol: as §3
Series [11] has as its system Rattus norvegicus. Briefly: Antipyretic activity against LPS-induced pyresis in Wistar rat assessed as change in rectal temperature at 100 mg/kg, po after 5 hrs. It counts as functional. A digest of the protocol: as §3
Series [12] relates to Rattus norvegicus. The experiment in a line: Antipyretic activity against LPS-induced pyresis in Wistar rat assessed as change in rectal temperature at 100 mg/kg, po after 3 hrs. It counts as functional. A digest of the protocol:
as §3

Series [13] relates to Rattus norvegicus. Briefly: Antipyretic activity against LPS-induced pyresis in Wistar rat assessed as change in rectal temperature at 100 mg/kg, po after 1 hr. It counts as functional. The method in brief: as §3
Series [14] concerns Rattus norvegicus. The experiment in a line: Antipyretic activity against LPS-induced pyresis in Wistar rat assessed as change in rectal temperature at 100 mg/kg, po after 2 hrs. It counts as functional. A digest of the protocol: as §3
In series [15] the test system is Rattus norvegicus. Briefly: Antipyretic activity against LPS-induced pyresis in Wistar rat assessed as change in rectal temperature at 100 mg/kg, po after 6 hrs. It counts as functional. A digest of the protocol:
as §3

Series [16] concerns Rattus norvegicus. The experiment in a line: Toxicity in 24 hrs fasted Wistar rat assessed as ulcer index at 100 mg/kg, po after 6 hrs. It counts as organism-based. The arrangement: dose 100 mg/kg, route oral. Conditions: in vivo. The method in brief: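 Male Wistar rats (175 ± 25 g) fasted 24 h and dosed orally. Acute arm: test agents at 100 mg/kg, indomethacin at 30 mg/kg; rats killed after 6 h, stomachs opened along the greater curvature and scored for ulcers. Chronic arm: 14-day dosing, stomachs examined post mortem at the end of the arthritis study. Ulcer index means ± SEM, n = 4.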

Series [17] relates to Rattus norvegicus. Briefly: Antiarthritic activity against adjuvant-induced arthritis in Wistar rat assessed as weight change at 100 mg/kg, po. It counts as functional. A digest of the protocol:
(§4)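 Male Wistar rats (160 ± 10 g) dosed orally once daily for 14 days, from the day before injecting 0.1 ml Freund's complete adjuvant into the subplantar surface of the right hind paw. Paw swelling, including the uninjected left paw, and body weight recorded. Means ± SEM, n = 6; p < 0.05 versus control.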

In series [18] the test system is Rattus norvegicus. Briefly: Antiarthritic activity against adjuvant-induced arthritis in Wistar rat assessed as inhibition of paw edema at 100 mg/kg, po on day 13. It counts as functional. Conditions: 312 h. The method in brief: as §4
For series [19], the system named is Rattus norvegicus. Briefly: Antiarthritic activity against adjuvant-induced arthritis in Wistar rat assessed as inhibition of paw edema at 100 mg/kg, po on day 8. It counts as functional. Conditions: 192 h. The method in brief: as §4
The subject of series [20] is Rattus norvegicus. The experiment in a line: Antiarthritic activity against adjuvant-induced arthritis in Wistar rat assessed as inhibition of paw edema at 100 mg/kg, po on day 3. It counts as functional. The conditions noted are these: 72 h. The method in brief: as §4

As to `COc1cc2c(cc1OC)C(CC(=O)Nc1ccccn1)CC2` (stereo not given), the inhibition in vivo at 100 mg/kg in series [1] is 30.4%; in series [2] it was 48%; in series [3] it was 29.6%; in series [4] it was 25%; in series [5], 33.3%; in series [6], 32%. For the same molecule, the inhibition in vivo at 100 mg/kg in series [7] was 29.7%. In addition, the Activity in [8] is 18.

Regarding `COc1cc2c(cc1OC)C(CC(=O)Nc1cccnc1)CC2` (stereo not given), the inhibition in vivo at 100 mg/kg in [1] stood at 33.3%; in [2], 70.7%; in series [3], 35.2%; in series [4], 25%; in series [5], 36.7%; in [6] it was 30%. In addition, in series [7], the inhibition in vivo at 100 mg/kg came out at 34.4%. For the same molecule, in series [8], the Activity came to 10.17.

Turning to `COc1cc2c(cc1OC)C(CC(=O)Nc1ccccc1)CC2` (stereo not given), the inhibition in vivo at 100 mg/kg in series [1] is 36.2%; in series [2], 42.8%; in [3] it was 38.9%; in [4], 31.2%; in series [5], 30%; in series [6], 32%. In [7], the inhibition in vivo at 100 mg/kg is 37.5%. For the same molecule, in [8], the Activity is recorded as 19.83.

Regarding `COc1ccc(NC(=O)CC2CCc3cc(OC)c(OC)cc32)cc1` (stereo not given), the Activity is 0.43 °C in [9]; -0.15 °C in series [10]; 0.14 °C in series [11]; -0.66 °C in [12]; -0.12 °C in series [13]; 14.33 in series [8]. Besides, the Activity in series [14] is -1.84 °C; in series [15], 0.26 °C. For the same molecule, the inhibition in vivo at 100 mg/kg was 26.1% in [1]; 58.7% in series [2]; 29.6% in series [3]; 34.4% in [4]; 40% in series [5]; 18% in series [6]. Moreover, the inhibition in vivo at 100 mg/kg in series [7] came out at 27.3%.

For the molecule `COc1cc2c(cc1OC)C(CC(=O)Nc1ccc(NC(C)=O)cc1)CC2` (stereo not given), the inhibition in vivo at 100 mg/kg in [1] was 23.2%; in series [2] it was 30.8%; in [3], 24.1%; in series [4] it was 25%; in [5] it was 33.3%; in series [6], 18%. Besides, the inhibition in vivo at 100 mg/kg in series [7] came to 22.7%. In addition, the Activity in series [8] is reported as 24.

With `COc1cc2c(cc1OC)C(CC(=O)Nc1ccccc1C)CC2` (stereo not given), the inhibition in vivo at 100 mg/kg in series [1] came to 26.1%; in series [2] it was 30%; in series [3], 25.9%; in series [4], 21.9%; in [5] it was 23.3%; in [6], 18%. Besides, in series [7], the inhibition in vivo at 100 mg/kg was 25%. Also, in [8], the Activity was found to be 24.3.

Turning to `COc1cc2c(cc1OC)C(CC(=O)Nc1ccc(C)cc1)CC2` (stereo not given), the UI in series [16] is 0. Moreover, the inhibition in vivo at 100 mg/kg in series [1] was 34.8%; in series [2], 41.4%; in series [3] it was 37%; in series [4], 34.4%; in series [5], 30%; in series [6], 26%. The inhibition in vivo at 100 mg/kg in [7] is 32.8%. Besides, the Activity in [8] turned out to be 20.33.

On to `COc1cc2c(cc1OC)C(CC(=O)Nc1ccc([N+](=O)[O-])cc1)CC2` (stereo not given), for which the figures for the Activity in [17] and in series [8] were 4.01 g and 15.33, respectively. The UI in [16] is reported as 0. The inhibition in vivo at 100 mg/kg worked out at 10.8% in series [18]; 17.7% in [19]; 37.7% in series [1]; 55.8% in [2]; 37% in series [3]; 37.5% in series [4]. In addition, the inhibition in vivo at 100 mg/kg came out at 27.2% in series [20], 43.3% in series [5], 36% in series [6] and 37.5% in series [7].

Consider `COc1cc2c(cc1OC)C(CC(=O)Nc1ccc(Br)cc1)CC2` (stereo not given), for which the inhibition in vivo at 100 mg/kg in [1] was found to be 43.5%; in series [2], 37.5%; in [3], 46.3%; in [4] it was 50%; in series [5] it was 66.7%; in [6] it was 40%. Moreover, the inhibition in vivo at 100 mg/kg in series [7] worked out at 40.6%. Further, in [8], the Activity is recorded as 21.67.

For the molecule `COc1cc2c(cc1OC)C(CC(=O)Nc1ccncc1)CC2` (stereo not given), the Activity was 0.42 °C in series [9]; 4.25 g in series [17]; 0.13 °C in series [10]; 0.35 °C in series [11]; -0.87 °C in series [12]; -0.11 °C in [13]. The Activity in [8] was 13.83; in series [14] it was -2.23 °C; in [15] it was 0.74 °C. The inhibition in vivo at 100 mg/kg in series [18] is 19.7%; in series [19] it was 11.1%; in series [1] it was 42%; in series [2], 60.1%; in series [3], 46.3%; in series [4], 42.2%. Moreover, the inhibition in vivo at 100 mg/kg was 17% in [20], 46.7% in series [5], 44% in [6] and 45.3% in series [7].

Turning to `COc1cc2c(cc1OC)C(CC(=O)O)CC2` (stereo not given), the inhibition in vivo at 100 mg/kg came out at 27.5% in series [1]; 44% in series [2]; 20.4% in series [3]; 18.8% in series [4]; 26.7% in series [5]; 24% in series [6]. Also, the inhibition in vivo at 100 mg/kg in series [7] is 23.9%. In addition, the Activity in [8] is reported as 19.41.

For the molecule `COc1ccccc1NC(=O)CC1CCc2cc(OC)c(OC)cc21` (stereo not given), the inhibition in vivo at 100 mg/kg in series [1] worked out at 21.7%; in series [2] it was 24.5%; in [3] it was 24.1%; in series [4], 28.1%; in [5], 30%; in series [6], 16%. In addition, the inhibition in vivo at 100 mg/kg in series [7] worked out at 23.4%. In addition, the Activity in series [8] stood at 26.17.

(Values after ChEMBL document CHEMBL1138278, “Aromatic amide derivatives of 5,6-dimethoxy-2,3-dihydro-1H-inden(-1-yl)acetic acid as anti-inflammatory agents free of ulcerogenic liability” (Bioorg Med Chem Lett, 2007).)
